Counter-ions that a name gives are not always drawn. Like-named read-outs stand apart in the source and are kept apart here. Blank lines part the entries; values can stand above or below the compound they belong to.
How the values were obtained:
GIST-T1 cells = assay: Cell cycle analysis, GIST-T1; format: cell-based; conditions: P < 0.01
GIST-T1/IMR cells = assay: Cell cycle analysis, GIST-T1/IMR; format: cell-based; conditions: DMS with IM vs only IM, P < 0.01
[1] = system: GIST-T1 and GIST-T1/IMR cells; assay: Cell scratch assay; format: cell-based; conditions: DMS (10 µM, 5 h) pretreatment then IM (20 µM) vs only IM treatment, P < 0.01
[2] = system: GIST-T1 and GIST-T1/IMR cells; assay: Longitudinal migration through uncoated Matrigel; format: cell-based; conditions: both cell lines
In short: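 Parental and resistant GIST-T1 cells were grown in RPMI 1640 with 15% FBS at 37 °C, 5% CO2. Vertical migration was scored as the number of cells passing through uncoated Matrigel.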

[3] = system: GIST-T1 and GIST-T1/IMR cells; assay: Transwell chamber invasion assay; format: cell-based; conditions: DMS pretreatment and then IM treatment, within 48 h
In short: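 Parental and resistant GIST-T1 cells in RPMI 1640 with 15% FBS (37 °C, 5% CO2) were tested in a transwell chamber. Invasion within 48 h was counted as transmembrane cells.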

[4] = system: GIST-T1 and GIST-T1/IMR cells; assay: Plate colony formation experiment; format: cell-based; conditions: P < 0.01
[5] = system: GIST-T1 and GIST-T1/IMR cells; assay: Cell apoptosis analysis; format: cell-based
[6] = system: S1P, SPK1 and ABCC1 protein expression; assay: Western blot of SPK1/S1P proteins; format: cell-based; conditions: after DMS blockage for 5 h
In short: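 Lysates of parental and resistant GIST-T1 cells were probed with rabbit polyclonal anti-S1P, anti-SPK1 and anti-β-actin antibodies, plus anti-ABCC1. Bands were visualised by enhanced chemiluminescence.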

SPK1 = SPK1 compared to SPK2; cited from earlier work
[7] = Therapeutic drug monitoring; format: in vivo, human; conditions: 400 mg/qd; for concentration at 22 h: both, human, plasma, oral, Plasma concentration
In short: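 Patients on oral drug 400 mg once daily for over 1 month (steady state) took the dose at about 12:00. Peripheral venous blood was drawn about 10:00 next morning into anticoagulant tubes and centrifuged at 5000 rpm for 5 min. Plasma was stored at −20 °C, protein-precipitated, centrifuged and injected directly for 2D-LC-UV quantitation.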

GISTs = conditions: cited from earlier work
[8] = cited from earlier work

SMILES: CCCCCCCCCCCCC/C=C/[C@@H](O)[C@H](CO)N(C)C [DMS, N,N-dimethylsphingosine]
proportion of G0/G1 phase (GIST-T1 cells; GIST-T1, DMS with IM vs only IM): significantly lower
proportion of G0/G1 phase (GIST-T1/IMR cells): significantly lower
scratch healing rate [1]: significantly decreased
ability of longitudinal migration ([2]; DMS pretreatment with IM): further block
number of transmembrane cells [3]: further reduced dramatically
Colony formation ability ([4]; DMS pretreatment vs IM intervention's group): further reduced
apoptosis rate ([5]; after DMS interference vs cells without DMS treatment): significantly higher
protein levels of S1P, ABCC1 and SPK1 [6]: decreased
inhibitory activity on sphingosine kinases (SPK1): high inhibitory activity on SPK1 compared to SPK2

difference between the highest and lowest IM concentration ([7]; 29 patients): more than 12 fold
concentration at 22 h ([7]; OCT1 1022C > T (rs 2282143) CC, n=22): 1.51 ± 0.842 µg/mL
concentration at 22 h ([7]; OCT1 1022C > T (rs 2282143) TC, n=7): 1.75 ± 1.09 µg/mL
concentration at 22 h ([7]; OCT1 1222 A > G (rs628031) AA, n=1): 0.3 µg/mL
concentration at 22 h ([7]; OCT1 1222 A > G (rs628031) AG, n=10): 1.82 ± 1.01 µg/mL
concentration at 22 h ([7]; OCT1 1222 A > G (rs628031) GG, n=18): 1.5 ± 0.798 µg/mL
concentration at 22 h ([7]; OCT1 1386C > A (rs 622342) AA, n=24): 1.58 ± 0.801 µg/mL
concentration at 22 h ([7]; OCT1 1386C > A (rs 622342) AC, n=5): 1.49 ± 1.38 µg/mL
concentration at 22 h ([7]; OCT1 1795G > A (rs6935207) AA, n=8): 0.961 ± 0.401 µg/mL
concentration at 22 h ([7]; OCT1 1795G > A (rs6935207) AG, n=13): 1.86 ± 0.978 µg/mL
concentration at 22 h ([7]; OCT1 1795G > A (rs6935207) GG, n=8): 1.7 ± 0.89 µg/mL
SMILES: Cc1ccc(NC(=O)c2ccc(CN3CCN(C)CC3)cc2)cc1Nc1nccc(-c2cccnc2)n1 [IM, Imatinib mesylate]
proportion of G0/G1 phase (GIST-T1 cells; exposed to IM vs control): higher proportion
longitudinal migration capacity ([2]; 20 μM of IM for 48 h, P < 0.01): decreased significantly
number of colony formation ([4]; IM intervention vs control): significantly less than the control group
apoptosis rate ([5]; GIST-T1 cells treated with IM alone vs control, P < 0.01): higher than that of the control group
GISTs patients developing secondary drug resistance (GISTs; after 1–3 years of IM treatment): ~85%
pH at which IM tablets dissolve rapidly [8]: ≤ 5.5

SMILES: CNC(=O)c1cc(Oc2ccc(NC(=O)Nc3ccc(Cl)c(C(F)(F)F)c3)c(F)c2)ccn1 [regorafenib]
median PFS (GISTs; use after sunitinib resistance): 4.8 months
objective response rate (GISTs; use after sunitinib resistance): 5.5%

SMILES: CCn1c(=O)c(-c2cc(NC(=O)Nc3ccccc3)c(F)cc2Br)cc2cnc(NC)cc21 [ripretinib]
median PFS (GISTs; phase III trial): 6.3 months
objective response rate (GISTs; phase III trial): 9%

SMILES: CCN(CC)CCNC(=O)c1c(C)[nH]c(/C=C2\C(=O)Nc3ccc(F)cc32)c1C [sunitinib]
median PFS (GISTs; use after IM resistance): 9.9 months
objective response rate (GISTs; use after IM resistance): 5.5%
